From PubChem BioAssay
SKKanGAS inh = blocks kanamycin growth of S. pyogenes SKKanGAS strain. BacTiter-Glo, 6 h. inhibition, % at 7.5 µM. AID 1662. 300,000 compounds, 1.3% hits;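 active = mean replicate score, as percent of positive control median, at least 50; inconclusive = mean below 50 but one replicate at or above 50; inactive = mean and every replicate below 50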;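 also: strain carries kanamycin resistance gene driven by streptokinase promoter and grows in 40 µg/ml kanamycin; loss of luminescence reflects streptokinase promoter inhibition or plain growth inhibition; 0% = median of DMSO wells and 100% = positive control at its reference dose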
Mdm2 MdmX PPI = human Mdm2/MdmX binding inhibition; O15151+Q00987; SaOS-2 split-luciferase Mdm2/MdmX complementation, luminescence; inhibition, % at 8 µM; 330,000 compounds, 3% hits;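 active = inhibition of at least 50% at 8 µM in the primary screen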
Target sequence (O15151 whole entry, looked up): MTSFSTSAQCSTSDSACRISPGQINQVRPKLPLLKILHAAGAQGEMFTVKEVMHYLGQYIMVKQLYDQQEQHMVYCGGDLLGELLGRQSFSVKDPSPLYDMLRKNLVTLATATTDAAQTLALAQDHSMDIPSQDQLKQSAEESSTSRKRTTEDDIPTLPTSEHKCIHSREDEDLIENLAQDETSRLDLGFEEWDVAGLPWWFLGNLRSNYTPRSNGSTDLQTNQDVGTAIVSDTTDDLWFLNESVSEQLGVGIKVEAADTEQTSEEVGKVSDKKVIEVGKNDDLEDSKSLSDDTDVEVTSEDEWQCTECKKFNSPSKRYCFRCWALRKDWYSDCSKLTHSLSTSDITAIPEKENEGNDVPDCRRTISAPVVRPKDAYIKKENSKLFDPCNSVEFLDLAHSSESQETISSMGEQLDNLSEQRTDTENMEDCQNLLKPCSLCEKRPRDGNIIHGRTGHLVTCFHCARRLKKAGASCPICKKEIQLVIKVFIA
Target sequence (Q00987 whole entry, looked up): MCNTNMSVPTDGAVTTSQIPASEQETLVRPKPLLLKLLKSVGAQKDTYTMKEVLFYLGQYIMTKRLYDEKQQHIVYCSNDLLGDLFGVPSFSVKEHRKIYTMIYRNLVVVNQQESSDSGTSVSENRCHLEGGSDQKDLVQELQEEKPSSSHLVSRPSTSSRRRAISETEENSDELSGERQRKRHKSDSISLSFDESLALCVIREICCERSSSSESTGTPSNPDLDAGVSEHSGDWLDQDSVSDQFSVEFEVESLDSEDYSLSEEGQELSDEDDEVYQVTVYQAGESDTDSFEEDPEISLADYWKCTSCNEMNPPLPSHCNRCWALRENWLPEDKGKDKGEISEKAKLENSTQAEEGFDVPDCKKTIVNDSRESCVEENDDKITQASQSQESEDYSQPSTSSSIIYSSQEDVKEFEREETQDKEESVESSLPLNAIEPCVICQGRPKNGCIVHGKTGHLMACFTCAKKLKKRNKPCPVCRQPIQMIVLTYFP
Beta apoptosis = beta cell apoptosis inhibition; INS-1E cytokine-induced death, ATP luminescence, 48 h; percent of positive-control rescue, neutral wells zero; protection from apoptosis, % (no concentration beside the values); 300,000 compounds, 0.8% hits; AID 435005;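 active = Every replicate reaches about 75%, or at least half do and their mean reaches it too, limit read from the data; inconclusive = At least half of replicates reach the limit but their mean does not; inactive = Under half of replicates reach the limit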;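 also: 0% = cytokine-treated negative control wells and 100% = positive control rescue; higher means more ATP so stronger rescue from cytokine killing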
Lmaj promast = inhibitors of Leishmania major promastigote growth; Leishmania major promastigotes, resazurin fluorescence viability; inhibition, % at 10 µM; 200,000 compounds, 9% hits; AID 1063; in the data active = inhibition above about 50%;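 also: promastigotes grown with compound for 44 hours at 28 °C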
T cruzi inh = T. cruzi replication inhibition; T. cruzi beta-gal in NIH3T3, luminescence, 90 h; inhibition, % (test concentration not listed); 300,000 compounds, 1.4% hits;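 active = mean inhibition across valid replicates above about 55%, limit read from the data; inconclusive = mean below that limit but half or more replicates reach it; inactive = mean below it, under half of replicates reach it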;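 also: signal also drops with host cell toxicity which is not excluded here; 0% = plate median of DMSO wells and 100% = zero luminescence signal; higher percent means less beta-gal luminescence so fewer parasites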
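assay system = mouse NIH/3T3 fibroblasts infected with β-gal-expressing T. cruzi Tulahuen C4 | input = 5,000 NIH/3T3 host cells per well | buffer or medium = DMEM plus 2% FBS | timing = 3 h host attachment, then at least 90 h co-culture | measured by = GalScreen luminescence, 60 min | evaluation = luminescence reflecting intracellular parasite burden, expressed as percent inhibition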
CSC inhib = cancer stem cell inhibition; cancer stem cell-like cells viability, luminescence; AID 2717; 300,000 compounds, 1.1% hits; inhibition, % at 7.5 µM; in the data active = inhibition above about 75%; inconclusive = no clear call, values can overlap the other calls; tested in HMLE shEcad cells
Mdm2 MdmX conf = human Mdm2/MdmX binding inhibition, confirmed | luminescent assay | inhibition, % at 8 µM | 10,000 compounds, 55% hits | shares compounds with Mdm2 MdmX PPI | AID 489028; in the data active = inhibition above about 40%
FLuc counter = counter-screen for Mdm2/MdmX inhibitors: full-length luciferase; shares compounds with Mdm2 MdmX PPI; inhibition, % at 8 µM; AID 504607; SaOS-2 full-length luciferase counterscreen, luminescence; 6,200 compounds, 77% hits;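 active = mean inhibition at 8 µM reaching about 37%, which flags the compound as non-specific, limit read from the data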;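 also: p53-null SaOS-2 cells with luciferase driven by a doxycycline-inducible promoter; compound on cells about two nights before reading with doxycycline added after day one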
* = called active by the depositor; ? = inconclusive; . = no result given. Compounds with a hit are over-represented: about 9.4% of the library has one in this group of screens.

SMILES	SKKanGAS inh	Mdm2 MdmX PPI	Beta apoptosis	Lmaj promast	T cruzi inh	CSC inhib	Mdm2 MdmX conf	FLuc counter
Cc1c(CCC(=O)NCCCC(=O)O)c(=O)oc2cc3oc4c(c3cc12)CCCC4	6	-34	-7	.	1	-18	.	.
O=C1CC(c2cc(F)ccc2F)c2cc3c(cc2N1)CCC3 (centres undefined)	-4	52*	-1	18	-11	54	52*	72*
CC(C)CC(=O)NC1(C(F)(F)F)C(=O)N(Cc2ccccc2)C2=C1C(=O)CC(C)(C)C2 (centres undefined)	-11	1	3	26	1	-9	.	.
O=C(Nc1ccc(Cl)c([N+](=O)[O-])c1)Nc1nc2ccccc2s1	40	85*	6	.	6	81*	40	85*
COC(=O)c1ccc(Nc2cc(C)nc3ccc(C)cc23)cc1	-4	100*	32	.	8	30	66*	52*
COc1cccc(NC(=O)c2nc(S(C)(=O)=O)ncc2Cl)c1	4	96*	2	.	1	113*	83*	60*
CC(NS(=O)(=O)/C=C/c1ccccc1)C(=O)NCCc1ccc(S(N)(=O)=O)cc1 (centres undefined)	1	-34	-3	-1	-8	-4	.	.
CC[C@H](C)[C@@H]1NC(=O)[C@H]([C@@H](C)CC)NC(=O)[C@@H](CC(C)C)NC(=O)[C@H](Cc2ccccc2)NC(=O)[C@H](Cc2ccccc2)NC(=O)[C@@H]2CCCN2C(=O)[C@@H]2CCCN2C(=O)[C@H](C(C)C)NC(=O)[C@H](CC(C)C)NC1=O	.	52*	5	.	.	.	12	.
CCS(=O)(=O)c1ncc(Cl)c(C(=O)Nc2ccccc2OC)n1	1	96*	84*	.	-19	55	100*	45*
Cc1ccc(-n2nc3c(=O)n(CC(=O)NC(C)CCc4ccccc4)nc(C)c3c2C)cc1 (centres undefined)	0	50*	9	.	6	2	9	.
O=C(NC(NCc1ccccc1)C(Cl)(Cl)Cl)c1cccnc1 (centres undefined)	-4	-11	.	-1	-12	-5	.	.
Cc1cc2cc(CN(CC3CCCO3)C(=S)Nc3ccccc3)c(=O)[nH]c2cc1C (centres undefined)	11	67*	9	68*	-8	3	56*	59*
CCOCCCn1c(SCC(=O)Nc2cc(C(C)(C)C)nn2-c2ccccc2)nc2ccccc2c1=O	8	54*	5	72*	21	7	8	.
CCC(C)(C)n1nnnc1C(c1ccc2ncccc2c1)N1CCN(c2nc3ccccc3s2)CC1 (centres undefined)	32	19	7	18	31	22	.	.
CC(C)(C)c1ccc(C(=O)NC(=S)Nc2nc3c(s2)CCCC3)cc1	-2	61*	13	67*	46	80*	51*	102*
Cc1nn(-c2ccccc2)c2c1C(c1ccc([N+](=O)[O-])cc1)N1C(=N2)C(=O)Nc2ccccc21 (centres undefined)	30	22	20	48	26	8	.	.
CN(C)CCn1c(=N)n(CC(O)c2ccc(Cl)c(Cl)c2)c2ccccc21 (centres undefined)	-5	71*	4	100*	43	5	55*	74*
Cn1c(SCC(=O)Nc2ccc(NC(=O)c3cccc(F)c3)cc2)nnc1-c1ccncc1	-3	26	-6	.	5	0	.	.
CCOC(=O)c1ccccc1NC(=O)c1cn(-c2ccc(C)c(C)c2)c(=O)c2ccccc12	33	69*	8	98*	32	7	29	.
COc1ccc(S(=O)(=O)N(CC(=O)NN=C2CCN(C)CC2)c2cc(Cl)ccc2OC)cc1OC	3	38	-6	.	9	-8	.	.
CCOC(=O)C1=C(C)Nc2ccccc2N=C1NC(=O)c1oc2ccccc2c1COC	.	59*	-17	.	.	16	50*	77*
CCCCN(C)C(=O)c1ccc2c(c1)S(=O)(=O)c1ccccc1C2=O	2	16	6	.	-11	4	.	.
COc1cc(OC)cc(C(=O)NC(=S)Nc2nnn(C)n2)c1	3	8	-2	.	-15	3	.	.
CCC(C)Nc1nc(N)c([N+](=O)[O-])c(Nc2ccccc2OC)n1 (centres undefined)	2	59*	-4	.	16	27	24	.
CN(C)c1cccc(C(=O)OCC(=O)NC2CCCC2)c1	-2	-31	.	.	-4	.	.	.
SMILES	SKKanGAS inh	Mdm2 MdmX PPI	Beta apoptosis	Lmaj promast	T cruzi inh	CSC inhib	Mdm2 MdmX conf	FLuc counter
Cc1cc(NC(=O)CCCN2C(=O)/C(=C/c3ccccc3Cl)SC2=S)no1	1	68*	-2	.	4	-8	43*	58*
CCOC(=O)c1ccc(N2C=C(C(=O)OC)C(c3cccc(O)c3)C(C(=O)OC)=C2)cc1	12	12	7	.	-12	-5	.	.
CCc1ccccc1N(CC(=O)NC(C)(C)C)C(=O)CCC(=O)Nc1ccccn1	0	11	.	.	5	-12	.	.
COc1ccc(NC(=O)C(=O)c2cn(CC(=O)N3CCCC3)c3ccccc23)cc1	-2	58*	9	.	5	1	55*	89*
COc1ccc(OC)c(S(=O)(=O)Nc2ccc(-c3ccc4nnc(C)n4n3)cc2)c1	0	51*	-1	.	4	29	61*	65*
O=C(Oc1ccccc1O)c1cccc2ccccc12	1	0	-4	-2	-12	19	.	.
CCN(CC)S(=O)(=O)c1cc(NC(=O)C(C)N2CCN(c3ccccn3)CC2)ccc1C (centres undefined)	-6	-4	1	11	24	-1	.	.
Cc1ccc2nc3c(c(Nc4cccc(O)c4)c2c1)CCC3	-5	60*	20	.	36	37	34	.
CCN(c1ccccc1)S(=O)(=O)c1ccc2c(c1)CCCN2C(C)=O	1	4	-11	.	10	-11	.	.
CCOC(=O)C1=C(O)/C(=C\c2cc(C)n(-c3ccccc3F)c2C)N=C1C	1	-30	-1	36	-3	-10	.	.
COc1cc(CN2CCN(S(=O)(=O)c3ccccc3)CC2)cc(OC)c1OC	-5	1	-5	.	-1	-17	.	.
CCC(=O)NC(NC(=S)Nc1cccc2cccnc12)C(Cl)(Cl)Cl (centres undefined)	1	-18	-5	1	-15	-5	.	.
CN(C(=O)c1cccs1)c1ccc(OCC(=O)Nc2ccc(C(=O)O)cc2)cc1	6	13	-1	.	0	-23	.	.
O=C(Nc1ccc(Nc2ccncc2)cc1)c1ccc([N+](=O)[O-])cc1	3	100*	22	.	33	29	36	13
NC(=O)CC(NC(=O)Cc1ccc(Br)cc1)c1ccc(NCc2cc(F)ccc2F)c([N+](=O)[O-])c1 (centres undefined)	0	55*	3	.	8	?	-10	.
CCOc1cccc2sc(N(CCCN(C)C)C(=O)c3ccc(S(=O)(=O)N(C)Cc4ccccc4)cc3)nc12	12	74*	-1	.	21	12	38	60*
